Source: ChEMBL document CHEMBL1152244, “Proteochemometrics analysis of substrate interactions with dengue virus NS3 proteases” (Bioorg Med Chem, 2008)
Each block holds one compound with its values, some of them ahead of it. Non-standard residues stand in square brackets, D forms with d. Residues, ends and D or L forms follow the SMILES beside them. Tyr(3-NO2) = N[C@@H](Cc1ccc(O)c([N+](=O)[O-])c1)C(=O)O; 2Abz = Nc1ccccc1C(=O)O

Tests used:
dengue virus type 1 = assay: Activity of dengue virus 1 recombinant NS3 protease expressed in Escherichia coli C41(DE3) by fluorogenic assay
Method in brief: (§1)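 NS2B(H)-NS3pro from inclusion bodies, Ni-chelate and gel filtration purified under 8 M urea, refolded by dialysis. Internally quenched Abz–RRRR-XXXX–nY–NH2 peptides, 1–100 µM (12 points), enzyme 150–200 nM, 50 mM Tris–HCl pH 9.0, 20% glycerol, 37 °C. Cleavage read as fluorescence, ex 320/em 420 nm. Initial rates fitted to give Km and kcat, averaged over ≥3 independent measurements.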

dengue virus type 2 = assay: Activity of dengue virus 2 recombinant NS3 protease expressed in Escherichia coli C41(DE3) by fluorogenic assay; method in brief: as §1
dengue virus type 3 = assay: Activity of dengue virus 3 recombinant NS3 protease expressed in Escherichia coli C41(DE3) by fluorogenic assay; method in brief: as §1
dengue virus type 4 = assay: Activity of dengue virus 4 recombinant NS3 protease expressed in Escherichia coli C41(DE3) by fluorogenic assay; method in brief: as §1

Km (dengue virus type 1): 8.81 µM
kcat (dengue virus type 1): 0.0138 s⁻¹
Km (dengue virus type 2): 3.21 µM
kcat (dengue virus type 2): 0.00467 s⁻¹
Km (dengue virus type 3): 13 µM
kcat (dengue virus type 3): 0.0102 s⁻¹
Km (dengue virus type 4): 3.03 µM
kcat (dengue virus type 4): 0.0372 s⁻¹
Structure (SMILES): C[C@H](NC(=O)[C@H](CC(N)=O)NC(=O)c1ccccc1N)C(=O)N[C@@H](CS)C(=O)N[C@@H](CS)C(=O)N[C@@H](Cc1ccc(O)c([N+](=O)[O-])c1)C(N)=O (H-[2Abz]NACC[Tyr(3-NO2)]-NH2)

Km (dengue virus type 1): 16.3 µM
kcat (dengue virus type 1): 0.153 s⁻¹
Km (dengue virus type 2): 3.33 µM
kcat (dengue virus type 2): 0.026 s⁻¹
Km (dengue virus type 3): 13.8 µM
kcat (dengue virus type 3): 0.03 s⁻¹
Km (dengue virus type 4): 14.3 µM
kcat (dengue virus type 4): 0.219 s⁻¹
Structure (SMILES): CSCC[C@H](NC(=O)[C@H](C)NC(=O)[C@H](C)NC(=O)[C@H](CO)NC(=O)c1ccccc1N)C(=O)N[C@@H](Cc1ccc(O)c([N+](=O)[O-])c1)C(N)=O (H-[2Abz]SAAM[Tyr(3-NO2)]-NH2)

Km (dengue virus type 1): 25.5 µM
kcat (dengue virus type 1): 0.166 s⁻¹
Km (dengue virus type 2): 3.44 µM
kcat (dengue virus type 2): 0.031 s⁻¹
Km (dengue virus type 3): 24.9 µM
kcat (dengue virus type 3): 0.0557 s⁻¹
Km (dengue virus type 4): 22.7 µM
kcat (dengue virus type 4): 0.282 s⁻¹
Structure (SMILES): CSCC[C@H](NC(=O)CNC(=O)[C@H](C)NC(=O)[C@H](CO)NC(=O)c1ccccc1N)C(=O)N[C@@H](Cc1ccc(O)c([N+](=O)[O-])c1)C(N)=O (H-[2Abz]SAGM[Tyr(3-NO2)]-NH2)

Km (dengue virus type 1): 28.4 µM
kcat (dengue virus type 1): 0.282 s⁻¹
Km (dengue virus type 2): 3.61 µM
kcat (dengue virus type 2): 0.0423 s⁻¹
Km (dengue virus type 3): 20.9 µM
kcat (dengue virus type 3): 0.0685 s⁻¹
Km (dengue virus type 4): 15.2 µM
kcat (dengue virus type 4): 0.461 s⁻¹
Structure (SMILES): C[C@H](NC(=O)[C@H](CO)NC(=O)c1ccccc1N)C(=O)NCC(=O)N[C@@H](Cc1ccc(O)c([N+](=O)[O-])c1)C(N)=O (H-[2Abz]SAG[Tyr(3-NO2)]-NH2)

Km (dengue virus type 1): 26.3 µM
kcat (dengue virus type 1): 0.0685 s⁻¹
Km (dengue virus type 2): 11.4 µM
kcat (dengue virus type 2): 0.0123 s⁻¹
Km (dengue virus type 3): 11.3 µM
kcat (dengue virus type 3): 0.0285 s⁻¹
Km (dengue virus type 4): 9.77 µM
kcat (dengue virus type 4): 0.0783 s⁻¹
Structure (SMILES): NC(=O)[C@H](Cc1ccc(O)c([N+](=O)[O-])c1)NC(=O)[C@H](CC(=O)O)NC(=O)[C@H](CS)NC(=O)[C@H](Cc1cnc[nH]1)NC(=O)[C@H](CO)NC(=O)c1ccccc1N (H-[2Abz]SHCD[Tyr(3-NO2)]-NH2)

The remaining lines, values behind:

Structure (SMILES): NC(=O)[C@H](Cc1ccc(O)c([N+](=O)[O-])c1)NC(=O)[C@H](Cc1cnc[nH]1)NC(=O)[C@@H]1CCCN1C(=O)[C@H](CO)NC(=O)[C@H](Cc1cnc[nH]1)NC(=O)c1ccccc1N (H-[2Abz]HSPH[Tyr(3-NO2)]-NH2)
Km (dengue virus type 1): 16.7 µM
kcat (dengue virus type 1): 0.00633 s⁻¹
Km (dengue virus type 2): 5.77 µM
kcat (dengue virus type 2): 0.00117 s⁻¹
Km (dengue virus type 3): 19.6 µM
kcat (dengue virus type 3): 0.000833 s⁻¹
Km (dengue virus type 4): 7.25 µM
kcat (dengue virus type 4): 0.00417 s⁻¹

Structure (SMILES): NC(=O)C[C@H](NC(=O)c1ccccc1N)C(=O)N1CCC[C@H]1C(=O)N[C@@H](CO)C(=O)N[C@@H](Cc1cnc[nH]1)C(=O)N[C@@H](Cc1ccc(O)c([N+](=O)[O-])c1)C(N)=O (H-[2Abz]NPSH[Tyr(3-NO2)]-NH2)
Km (dengue virus type 1): 13.4 µM
kcat (dengue virus type 1): 0.00617 s⁻¹
Km (dengue virus type 2): 5.18 µM
kcat (dengue virus type 2): 0.00133 s⁻¹
Km (dengue virus type 3): 26.9 µM
kcat (dengue virus type 3): 0.00183 s⁻¹
Km (dengue virus type 4): 21.5 µM
kcat (dengue virus type 4): 0.0225 s⁻¹

Structure (SMILES): C[C@@H](O)[C@H](NC(=O)[C@H](Cc1c[nH]c2ccccc12)NC(=O)[C@H](CC(N)=O)NC(=O)c1ccccc1N)C(=O)N[C@@H](CC(N)=O)C(=O)N[C@@H](Cc1ccc(O)c([N+](=O)[O-])c1)C(N)=O (H-[2Abz]NWTN[Tyr(3-NO2)]-NH2)
Km (dengue virus type 1): 13.7 µM
kcat (dengue virus type 1): 0.0145 s⁻¹
Km (dengue virus type 2): 6.02 µM
kcat (dengue virus type 2): 0.005 s⁻¹
Km (dengue virus type 3): 9.37 µM
kcat (dengue virus type 3): 0.0065 s⁻¹
Km (dengue virus type 4): 10.4 µM
kcat (dengue virus type 4): 0.0378 s⁻¹

Structure (SMILES): C[C@@H](O)[C@H](NC(=O)[C@H](CO)NC(=O)c1ccccc1N)C(=O)N1CCC[C@H]1C(=O)N[C@@H](Cc1cnc[nH]1)C(=O)N[C@@H](Cc1ccc(O)c([N+](=O)[O-])c1)C(N)=O (H-[2Abz]STPH[Tyr(3-NO2)]-NH2)
Km (dengue virus type 1): 18.1 µM
kcat (dengue virus type 1): 0.0313 s⁻¹
Km (dengue virus type 2): 17.2 µM
kcat (dengue virus type 2): 0.0157 s⁻¹
Km (dengue virus type 3): 42.2 µM
kcat (dengue virus type 3): 0.0145 s⁻¹
Km (dengue virus type 4): 14.8 µM
kcat (dengue virus type 4): 0.078 s⁻¹

Structure (SMILES): CC(C)C[C@H](NC(=O)[C@@H]1CCCN1C(=O)[C@H](Cc1c[nH]c2ccccc12)NC(=O)[C@H](CO)NC(=O)c1ccccc1N)C(=O)N[C@@H](Cc1ccc(O)c([N+](=O)[O-])c1)C(N)=O (H-[2Abz]SWPL[Tyr(3-NO2)]-NH2)
Km (dengue virus type 1): 12.6 µM
kcat (dengue virus type 1): 0.0323 s⁻¹
Km (dengue virus type 2): 5.54 µM
kcat (dengue virus type 2): 0.0105 s⁻¹
Km (dengue virus type 3): 12 µM
kcat (dengue virus type 3): 0.0148 s⁻¹
Km (dengue virus type 4): 7.18 µM
kcat (dengue virus type 4): 0.0668 s⁻¹
